Measurements taken from ChEMBL document CHEMBL1944617, “Near infrared active heptacyanine dyes with unique cancer-imaging and cytotoxic properties” (Bioorg Med Chem Lett, 2012).
Each block holds one molecule with its values, some of them ahead of it. The source made the active and inactive calls. No cut-off for these calls is given here.

Tests used:
[1] = Cytotoxicity against human HDF cells assessed as cell viability at 5 to 20 uM after 24 hrs by trypan blue exclusion assay; type: cell-based; conditions: for Activity: hdf, 24 h, 20 µM
How it was run: (§1)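 Primary human dermal fibroblasts in DMEM with 10% FBS and 1% pen/strep, dosed at 5, 10 or 20 µM for 24 h. Cells pelleted and washed with PBS, then mixed 1:1 with 0.4% trypan blue in PBS pH 7.4, 5 min RT. Blue cells scored non-viable by microscope counting. Mean ± SD of three independent experiments.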

[2] = Cytotoxicity against human HDF cells after 48 hrs by MTT assay; type: cell-based; conditions: for Activity: human, hdf; for IC50: Homo sapiens, HDF
How it was run: (§2)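 HeLa and HDF in DMEM, PC-3 in RPMI, each with 10% FBS and 1% pen/strep. Seeded at 5 × 10³ cells/well, then given dye in DMSO (final DMSO 0.1%) at 0, 0.75, 1, 2, 5, 10, 15, 20 µM for 48 h. Washed twice with PBS, MTT added, 4 h at 37 °C in the dark. Formazan dissolved in DMSO, A570 read. IC50 taken from the survival-versus-concentration curve.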

[3] = Cellular uptake in human PC3 cell cytoplasm at 20 uM after 8 hrs by fluorescence confocal microscopic analysis; type: ADME, cell-based; conditions: pc-3, 8 h
How it was run: (§3)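 PC-3 (RPMI) or primary human dermal fibroblasts (DMEM), 10% FBS, 1% pen/strep, grown on glass coverslips and exposed to dye at 20 µM for 8 h. Fixed in cold (−20 °C) methanol 10 min, blocked in 2% BSA/PBS at 37 °C 1 h, actin stained with fluorescent phalloidin 1 h RT, mounted with DAPI antifade. NIR dye imaged with ICG filter set and 780 nm LED.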

[4] = Cellular uptake in human HDF cell cytoplasm at 20 uM after 8 hrs by fluorescence confocal microscopic analysis; type: ADME, cell-based; how it was run: as §3
HeLa [5] = test: Cytotoxicity against human HeLa cells assessed as cell death at 5 to 20 uM after 24 hrs by trypan blue exclusion assay; type: functional
How it was run: (§4)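 Cells treated 24 h with dye at 5, 10 or 20 µM (PC-3 in RPMI; HeLa and HDF in DMEM; 10% FBS, 1% penicillin/streptomycin). Cells pelleted, PBS-washed, mixed 1:1 with 0.4% trypan blue in PBS pH 7.4, 5 min room temperature. Blue cells scored non-viable by microscope counting. Mean and SD of three independent experiments.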

PC-3 [6] = test: Cytotoxicity against human PC3 cells assessed as cell death at 5 to 20 uM after 24 hrs by trypan blue exclusion assay; type: functional; how it was run: as §4
HeLa [7] = test: Cytotoxicity against human HeLa cells after 48 hrs by MTT assay; type: functional, cell-based; how it was run: as §2
PC-3 [8] = test: Cytotoxicity against human PC3 cells after 48 hrs by MTT assay; type: functional, cell-based; conditions: for IC50: PC-3, 48 h; how it was run: as §2
[9] = Cytotoxicity against human HDF cells assessed as cell death at 5 to 10 uM after 24 hrs by trypan blue exclusion assay; type: cell-based; how it was run: as §1
[10] = Cytotoxicity against human HDF cells assessed as cell death at 20 uM after 24 hrs by trypan blue exclusion assay; type: cell-based; how it was run: as §1
HeLa [11] = test: Cytotoxicity against human HeLa cells assessed as cell survival at 5 to 10 uM after 24 hrs by trypan blue exclusion assay; type: functional; how it was run: as §4
PC-3 [12] = test: Cytotoxicity against human PC3 cells assessed as cell survival at 5 to 10 uM after 24 hrs by trypan blue exclusion assay; type: functional; how it was run: as §4
[13] = Cytotoxicity against human HDF cells assessed as cell survival at 5 to 10 uM after 24 hrs by trypan blue exclusion assay; type: cell-based; conditions: read-out: Survival; how it was run: as §4

Drug uptake [3]: Not Active
Drug uptake [4]: Not Active
Structure (SMILES): CC1(C)C(/C=C/C2=C(Cl)C(=C/C=C3\N(CCCCS(=O)(=O)[O-])c4ccccc4C3(C)C)/CCC2)=[N+](CCCCS(=O)(=O)[O-])c2ccccc21.[Na+]
Activity [1]: Non-toxic
Activity [2]: Non-toxic

Structure (SMILES): COC(=O)CCCCCN1/C(=C/C=C2\CCCC(/C=C/C3=[N+](CCCCCC(=O)OC)c4ccccc4C3(C)C)=C2Cl)C(C)(C)c2ccccc21.[Br-]
Activity (HeLa [5]): >90%
Activity (PC-3 [6]): >90%
viability at 24 h, up to 20 µM ([1]; HDF cells, read-out: Activity): 100%
IC50 (HeLa [7]): 0.8 µM
IC50 (PC-3 [8]): 3 µM
IC50 [2]: 10 µM
Drug uptake [3]: Active
Drug uptake [4]: Not Active

Structure (SMILES): COC(=O)CCCCCN1/C(=C/C=C2\CCCC(/C=C/C3=[N+](CCCCCC(=O)O)c4ccccc4C3(C)C)=C2Cl)C(C)(C)c2ccccc21.[Br-]
Activity (HeLa [5]): Active
Activity (PC-3 [6]): Active
Activity [9]: 10%
Activity [10]: 80%
Survival (HeLa [11]): 20%
Survival (PC-3 [12]): 20%
viability at 24 h, up to 10 µM [13]: 85%
IC50 (HeLa [7]): 1 µM
IC50 (PC-3 [8]): 2 µM
IC50 [2]: 5 µM
Drug uptake [3]: Active
Drug uptake [4]: Not Active

Structure (SMILES): CC1(C)C(/C=C/C2=C(Cl)C(=C/C=C3/N(CCCCCC(=O)O)c4ccccc4C3(C)C)/CCC2)=[N+](CCCCCC(=O)O)c2ccccc21.[Br-]
Activity (HeLa [5]): inactive
Activity (PC-3 [6]): inactive
Activity [1]: Non-toxic
Activity (HeLa [7]): inactive
Activity (PC-3 [8]): inactive
Activity [2]: Non-toxic
Drug uptake [3]: Not Active
Drug uptake [4]: Not Active

Structure (SMILES): CC1(C)C(/C=C/C2=C(Cl)C(=C/C=C3/N(CCCCS(=O)(=O)O)c4ccccc4C3(C)C)/CCC2)=[N+](CCCCS(=O)(=O)[O-])c2ccccc21
Activity (HeLa [5]): inactive
Activity (PC-3 [6]): inactive
Activity (HeLa [7]): inactive
Activity (PC-3 [8]): inactive
